Experimental data: PMC8320079 (ACS Omega, 2021)
Several values for one entry are separate records, joined by “and”; a condition that tells them apart may be missing. Equal values may be shown once.

Experiments:
[1] = test system: peripheral blood mononuclear cells (PBMCs); experiment: MTT-based cell viability assay, normal cells; settings: for IC50: PBMCs (normal cells), 24 h, mean ± S.D.
Summary of the method: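 Nontumorigenic PBMCs were exposed 24 h to test compound at 0 and 0.01–400 μM in PBS (pH 7.4), using the same culture and dosing conditions as the tumour lines. MTT formazan was read at 570 nm. Percent cytotoxicity was plotted against log concentration, and IC50 taken from a nonlinear fit (bottom and top asymptotes, centre, Hill slope). Cisplatin reference; mean ± S.D.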

[2] = test system: Ehrlich ascites carcinoma (EAC) cells; experiment: MTT-based cell viability assay, EAC cells; settings: for SI PBMC/EAC: selectivity index IC50 (PBMC)/IC50 (EAC); for IC50: EAC cells, MTT, 24 h, mean ± S.D.
Summary of the method: (§1)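 Test compound dilutions in PBS (pH 7.4), 0 and 0.01–100 μM, applied for 24 h. DL cells were grown in RPMI-1640 with 10% FBS and antibiotics at 37 °C, 5% CO2, and subcultured at 80% confluency. Formazan was read at 570 nm. IC50 came from a four-parameter nonlinear fit of % cytotoxicity versus log concentration. Cisplatin reference; mean ± S.D., n = 3. SI = IC50(PBMC)/IC50(DL or EAC); PBMCs were tested at 0.01–400 μM.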

[3] = Solubility noted as property of the isolated complex; format: physicochemical; settings: qualitative
[4] = test system: Dalton's lymphoma (DL) cells; experiment: MTT-based cell viability assay, DL cells; settings: for IC50: DL cells, MTT, 24 h, mean ± S.D.; for SI PBMC/DL: selectivity index IC50 (PBMC)/IC50 (DL)
Summary of the method: as §1

[5] = DMSO-d6 stability study by 31P{1H} and 1H NMR; format: physicochemical; settings: for stability over time in DMSO-d6: 31P{1H} and 1H NMR at time intervals over 6 h
DL cell line = experiment: Apoptosis, AO/EB dual staining, DL cells; format: cell-based; settings: 24 h
EAC cell line = experiment: Apoptosis, AO/EB dual staining, EAC cells; format: cell-based; settings: 24 h
Summary of the method: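 Cells (1 × 10^6) exposed 24 h to test compound at 0.01, 0.1, 0.5, 1, 5 and 10 μM; washed twice with PBS (pH 7.4); stained 5 min in a dark cold room with acridine orange and ethidium bromide, 100 μg/mL each in PBS. Fluorescence microscopy in three replicates, about 1000 cells counted per group; orange/red nuclei scored as apoptotic (%). Cisplatin reference; mean ± S.D., n = 3, one-way ANOVA.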

Molecule | IC50 [1] [µM] | SI PBMC/EAC [2] | solubility in DMSO [3] | IC50 [4] [µM] | SI PBMC/DL [4] | stability over time in DMSO-d6 [5] | stability in DMSO (properties line of the synthesis) [5] | IC50 [2] [µM] | cytotoxicity in normal cells, in words ([1]; PBMCs) | apoptosis-inducing ability (DL cell line) | apoptosis-inducing ability (EAC cell line)
[OsCl(η^6-p-cymene)(PPh3)(GeCl3)] [Compound 7] | 397.6 ± 3.5 | 3.83 | sparingly soluble | 93 ± 2.8 | 4.28 | somewhat less stable in DMSO-d6 | unstable in DMSO |  |  |  | 
Cc1ccc(C(C)C)cc1.[Cl][Os-]([Cl])[P+](c1ccccc1)(c1ccccc1)c1ccccc1 [Compound 3, [OsCl2(η^6-p-cymene)(PPh3)]] | 149.9 ± 1.2 | 1.22 |  |  | 1.33 |  |  |  |  |  | 
N.N.[Cl][Pt][Cl] [cisplatin, reference compound] | 15.04 ± 0.05 | 40.64 |  | 0.19 ± 0.07 | 79.2 and 79.15 |  |  | 0.37 ± 0.1 |  |  | 
Cc1ccc(C(C)C)cc1.[Cl][Ge-]([Cl])[Cl].[Cl][Os-]1[P+](c2ccccc2)(c2ccccc2)C[P+]1(c1ccccc1)c1ccccc1 [Compound 8, [OsCl(η^6-p-cymene)(κ^2-dppm)]^+GeCl3^–] | 161 ± 2.8 | 8.86 | sparingly soluble | 8.3 ± 0.05 | 19.42 | some decomposition of the complex occurs | somewhat stable in DMSO | 18.2 ± 0.05 | negligible cytotoxicity | stronger apoptosis-inducing ability than the rest of the tested compounds | inducing apoptotic cell death
Cc1ccc(C(C)C)cc1.[Cl][Os-]1[P+](c2ccccc2)(c2ccccc2)C[P+]1(c1ccccc1)c1ccccc1.[Cl][Sn-]([Cl])[Cl] [Compound 10, [OsCl(η^6-p-cymene)(κ^2-dppm)]^+SnCl3^–] | 145 ± 1.8 | 6.78 | readily soluble | 15.8 ± 0.05 | 9.18 | stable in DMSO-d6 for as long as 6 h | stable in DMSO | 21.4 ± 0.57 |  |  | 
[OsCl(η^6-p-cymene)(PPh3)(SnCl3)] [Compound 11] |  | 4.90 | soluble in DMSO | 63.7 ± 1.3 | 6.72 |  |  | 87.3 ± 1.6 |  |  | 
